# Measured values reported in PubChem BioAssay.
# The source made the active and inactive calls.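 How the source made its calls, unless noted: active means NADPH fluorescence slope more negative than the mean of all samples by about 3 SD, 99.7% confidence; inactive means the rest.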
# Assays:
# [1] = inhibitors of TNFa-induced NFkB p65 translocation, primary screen, imaging, HUVEC, MLSMR starter and 10KST1 sets (AID 438;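 active means inhibition above 20% together with a positive visual image hit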;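 further: compound added about 3h40 before a 20 min TNFalpha stimulation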;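 on inhibition: signal is the nuclear over cytoplasmic p65 intensity ratio per well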); conditions: HUVEC TNFa-induced p65 nuclear translocation; cell count: measured here: nuclei count (cytotoxicity indicator), at 2.08 µM; inhibition: at 2 µM, stronger effect = higher value, 0% TNFa-plus-vehicle, 100% no-TNFa wells
# [2] = endothelial E-selectin expression blockers – imaging, HUVEC, immunofluorescence, MLSMR starter and 10KST1 sets, primary screen (AID 487;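 active means visually confirmed hit in the image check and inhibition above 20%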;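 on inhibition: signal is fraction of cell area covered by stained E-selectin grains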;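 on nuclei count: 100% = median nuclei count of all wells on the same plate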); conditions: HUVEC TNFalpha-induced E-selectin immunofluorescence imaging, at 2 µM; inhibition: stronger effect = higher value; nuclei count: measured here: cell number, toxicity
# [3] = Primary imaging screen for DUSP6 inhibitors that restore phospho-Erk in transfected HeLa cells, chemical complementation (AID 609;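 active means compounds giving at least 50% inhibition in the cell-based MKP-3 phosphatase rescue imaging test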;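 on inhibition: phospho-Erk level distribution per well compared with pooled transfected vehicle control wells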); conditions: HeLa MKP-3 transfected, phospho-Erk imaging KS statistic, at 10 µM, cells stimulated with TPA for 15 min
# [4] = target: Dual specificity protein phosphatase 6 (Homo sapiens) (UniProt Q16828); assay: as above; conditions: HeLa MKP-3 transfected, phospho-Erk imaging KS statistic; at 10 µM; stronger effect = higher value; cells stimulated with TPA for 15 min
# [5] = target: Voltage-gated potassium channel subunit beta-2 (Rattus norvegicus) (UniProt P62483); assay: inhibitors of rat Kvbeta2 reductase activity – biochemical, NADPH fluorescence, primary screen (AID 622;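 active means fluorescence slope higher than the sample average by over 3 SD, cut at about -0.22 in these data, passing the limit was not always enough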;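 further: slope of raw intensity against log time taken from 70 to 1610 s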); conditions: recombinant KvBeta, 4-cyanobenzaldehyde reduction, at 10 µM, stronger effect = higher value
# [6] = target: Voltage-gated potassium channel subunit beta-2 (Rattus norvegicus) (UniProt P62483); assay: enhancers of rat Kvbeta2 NADPH turnover – biochemical, NADPH fluorescence, primary screen (AID 623); conditions: Recombinant KvBeta, NADPH fluorescence decrease slope, 10 min; at 10 µM; stronger effect = lower value;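 further: fluorescence intensity change per second fitted from 20 to 320 s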
# [7] = target: Alpha-2C adrenergic receptor (Homo sapiens) (UniProt P18825); assay: compounds altering alpha2C-coupled GIRK flux – cell-based, HEK293 alpha2C/GIRK1/2, thallium flux, primary screen (AID 624;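 active means fluorescence slope after compound addition differing from the mean of all screened samples at 99.7% confidence, in either direction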;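 further: slope of fluorescence ratio to pre-addition baseline per second over 15 to 24 s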); conditions: thallium flux BTC fluorescence, at 10 µM, actives lie on both sides
# [8] = inhibitors of larval lipid processing in zebrafish, primary screen, whole organism, PED6 fluorescence, gall bladder and intestine (AID 686;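 active means a full or partial loss of lipid-probe fluorescence in the fish gall bladder, intestine or both, judged by eye; inactive means no fluorescence loss, or compound toxic to the fish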;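 further: larvae 5 to 7 days old with five fish per well; signal comes from phospholipase A2 cleavage of quenched PED6 carried via bile; overnight exposure to compound and PED6 before scoring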); conditions: Zebrafish larvae PED6 lipid processing, fluorescence scoring; screened at 20 µM (by protocol)
# In short: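 Doses: 20 µM single dose. Test system: live zebrafish larvae aged 5-7 days, whole organism. Quantity: five larvae per well. Measured by: By-eye fluorescence microscopy. Reagent: ingested quenched lipid PED6 at 100 nM. Read-out: visual per-well fluorescence inhibition score. Times: overnight exposure of larvae to compound plus PED6.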
# [9] = loss of swimming-algae plug formation – whole organism, Chlamydomonas reinhardtii, WT vs cilia-less mutant, absorbance, 96-well, primary screen (AID 463189;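 active means inhibition at or above 50% relative to wild type and mutant plate controls; inactive means inhibition below 50%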;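 further: 0% = wild type cc124 cells in DMSO and 100% = ciliumless bld1 mutant cells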); conditions: Chlamydomonas reinhardtii gravitaxis, OD600 absorbance, 2 days; at 10 µM; stronger effect = higher value
# [10] = measured here: cell density z-score
# [11] = measured here: nuclear c-Myc green intensity z-score
# [12] = measured here: nuclear pErk red intensity z-score, stronger effect = higher value
# Chain of Voltage-gated potassium channel subunit beta-2 (Rattus norvegicus) (P62483 whole entry, looked up): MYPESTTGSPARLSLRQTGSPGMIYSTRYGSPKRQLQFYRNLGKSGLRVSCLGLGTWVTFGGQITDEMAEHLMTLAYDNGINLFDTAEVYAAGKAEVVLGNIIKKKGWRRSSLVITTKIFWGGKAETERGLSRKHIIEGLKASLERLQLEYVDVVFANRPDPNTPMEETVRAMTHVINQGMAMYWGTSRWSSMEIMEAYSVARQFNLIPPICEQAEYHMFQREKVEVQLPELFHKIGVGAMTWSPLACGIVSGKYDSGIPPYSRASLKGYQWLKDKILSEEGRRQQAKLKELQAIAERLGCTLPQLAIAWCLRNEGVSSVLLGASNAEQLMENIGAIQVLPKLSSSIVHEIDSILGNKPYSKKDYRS
# Chain of Dual specificity protein phosphatase 6 (Homo sapiens) (Q16828 whole entry, looked up): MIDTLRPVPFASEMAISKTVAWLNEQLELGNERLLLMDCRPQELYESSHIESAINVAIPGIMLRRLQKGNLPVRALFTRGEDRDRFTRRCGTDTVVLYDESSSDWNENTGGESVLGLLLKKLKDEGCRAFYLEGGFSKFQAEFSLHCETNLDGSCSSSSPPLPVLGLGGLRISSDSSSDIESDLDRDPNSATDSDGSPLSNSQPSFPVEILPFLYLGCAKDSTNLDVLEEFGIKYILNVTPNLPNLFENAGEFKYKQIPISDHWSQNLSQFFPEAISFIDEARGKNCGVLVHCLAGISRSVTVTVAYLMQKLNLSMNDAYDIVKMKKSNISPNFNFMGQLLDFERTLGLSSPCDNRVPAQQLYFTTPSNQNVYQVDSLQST
# Chain of Alpha-2C adrenergic receptor (Homo sapiens) (P18825 whole entry, looked up): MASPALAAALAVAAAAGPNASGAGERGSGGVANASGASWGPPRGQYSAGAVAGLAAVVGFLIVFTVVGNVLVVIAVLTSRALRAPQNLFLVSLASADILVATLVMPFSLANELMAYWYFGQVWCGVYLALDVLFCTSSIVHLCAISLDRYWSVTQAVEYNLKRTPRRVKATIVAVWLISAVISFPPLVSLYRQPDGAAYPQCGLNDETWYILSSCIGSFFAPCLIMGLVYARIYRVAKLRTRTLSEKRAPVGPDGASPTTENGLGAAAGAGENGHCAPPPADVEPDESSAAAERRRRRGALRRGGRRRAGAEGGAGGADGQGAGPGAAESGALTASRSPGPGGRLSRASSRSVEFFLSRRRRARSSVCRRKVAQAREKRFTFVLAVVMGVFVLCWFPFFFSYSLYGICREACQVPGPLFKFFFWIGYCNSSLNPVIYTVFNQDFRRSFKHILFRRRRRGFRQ
SMILES,cell count [1],inhibition [1],inhibition [2],nuclei count [2] [%],"z-score [3, 10]","z-score [3, 11]","z-score [3, 12]",inhibition [4],fluorescence slope [5],NADPH fluorescence slope [6],slope [7],outcome [8],inhibition [9]
CC1(C)Cc2nc(N)c(C(=O)NCCO)cc2CO1,668,-10.5% (inactive),15.2% (inactive),184,-0.73,0.225,0.421,-3.98% (inactive),-0.476 (inactive),-3e-05 (inactive),0.00417 (inactive),inactive,6.5% (inactive)
Cc1c(-c2cccs2)[n+](=O)c2c(n1[O-])CCCC2,431,-16.7% (inactive),-128% (inactive),164,1.59,-0.562,-0.0919,15% (inactive),-0.419 (inactive),-1.1e-05 (inactive),0.0072 (inactive),inactive,15.1% (inactive)
CCN(CC)CCCn1c(C)cc2c(c1=O)C(c1ccc(OC)c(OC)c1OC)C(C#N)=C(N)O2 (stereo not drawn),439,13.1% (inactive),-23% (inactive),134,-1.55,-0.016,0.949,2.46% (inactive),-0.389 (inactive),-3.6e-05 (inactive),0.0068 (inactive),inactive,-3.45% (inactive)
c1ccc(OCc2nn3c(-c4cccnc4)nnc3s2)cc1,598,-6.1% (inactive),-87.1% (inactive),146,0.586,-1.52,-0.25,-16.8% (inactive),-0.423 (inactive),-5.5e-05 (inactive),0.0063 (inactive),inactive,22.5% (inactive)
CN(C)c1nc2sc3c(c2c(=O)n1C)CC(C)(C)OC3,651,-12.1% (inactive),-452% (inactive),185,-0.36,0.198,1,-0.159% (inactive),-0.514 (inactive),-4.6e-05 (inactive),0.00471 (inactive),inactive,157% (active)
Cc1ccc(S(=O)(=O)NC(=O)NCc2ccc3c(c2)OCO3)cc1,396,-2.3% (inactive),-36.4% (inactive),91.6,-0.395,0.582,-0.563,5.57% (inactive),-0.485 (inactive),-0.000226 (inactive),0.00482 (inactive),inactive,-10% (inactive)
CSc1nc(NC(C)=O)nc(C)c1Cl,555,1.9% (inactive),33.2% (inactive),97.7,-0.722,0.648,-0.574,1.48% (inactive),-0.343 (inactive),-7.4e-06 (inactive),0.00457 (inactive),inactive,37.7% (inactive)
O=C(O)c1cnn2c(C(F)(F)F)cc(-c3ccco3)nc12,416,1.3% (inactive),-45.3% (inactive),96.3,1.16,-0.0109,-0.464,9.39% (inactive),-0.48 (inactive),-7.9e-05 (inactive),0.005 (inactive),inactive,17.4% (inactive)
CC(=O)c1cc(C#N)c(SCc2ccncc2)nc1C,591,-18.5% (inactive),40% (inactive),122,1.87,-0.619,1.67,-2.29% (inactive),-0.548 (inactive),-8.8e-06 (inactive),0.00573 (inactive),inactive,-20.5% (inactive)
Nc1nnc(CSCc2ccc(F)cc2)s1,537,7% (inactive),23.2% (inactive),111,-1.12,1.17,-0.516,-13.3% (inactive),-0.473 (inactive),-2.4e-05 (inactive),0.00497 (inactive),inactive,3.98% (inactive)
CCCc1[nH]nc2c1C(c1cccc(OC)c1)C(C#N)=C(N)O2 (stereo not drawn),653,-18% (inactive),32.3% (inactive),178,-0.436,-0.724,0.801,1.04% (inactive),-0.401 (inactive),-5.6e-05 (inactive),0.00438 (inactive),inactive,11.7% (inactive)
Clc1cccc(-c2nn3c(COc4ccccc4)nnc3s2)c1,559,-2.3% (inactive),-53% (inactive),139,0.34,0.334,-0.356,-9.66% (inactive),-0.412 (inactive),-0.000153 (inactive),0.00768 (inactive),inactive,-2.6% (inactive)
Cc1ccc2[nH]c3c(NCCN4CCOCC4)ncnc3c2c1,558,-21.5% (inactive),-90.3% (inactive),160,-2.07,-0.295,-0.0856,-6.06% (inactive),-0.475 (inactive),-5.9e-05 (inactive),0.00484 (inactive),inactive,2.83% (inactive)
Cc1nnc(C)n1/N=C/c1cc(Br)cc(Br)c1O,354,3.7% (inactive),-46.9% (inactive),156,0.57,0.148,-0.137,1.6e-07% (inactive),-0.368 (inactive),-0.000109 (inactive),0.00748 (inactive),inactive,4.5% (inactive)
CCOC(=O)CSc1nc(N(C)C)nc(N(C)C#N)n1,570,-6.8% (inactive),-140% (inactive),113,0.476,-0.876,-1.19,5.57% (inactive),-0.478 (inactive),-0.00031 (inactive),0.00712 (inactive),inactive,-9.74% (inactive)
O=C1CCC(=O)N1c1nc2nc(-c3ccccc3)cc(-c3ccccc3)n2n1,360,-6.9% (inactive),-15.6% (inactive),91,-0.411,1.12,0.232,5.42% (inactive),-0.467 (inactive),-3e-05 (inactive),0.00473 (inactive),inactive,46.1% (inactive)
C=CCOC(=O)C(C#N)c1nc2ccccc2nc1N1CCC(C(=O)OCC)CC1 (stereo not drawn),486,-17.7% (inactive),-58.1% (inactive),138,0.17,0.218,-0.151,-6.06% (inactive),-0.471 (inactive),-6.3e-05 (inactive),0.00188 (inactive),inactive,13.6% (inactive)
ClC(Br)=C(n1cnc2ccccc21)n1cnc2ccccc21,536,-11% (inactive),-108% (inactive),155,1.2,-0.506,-1.02,16.1% (inactive),-0.523 (inactive),-3.7e-05 (inactive),0.00536 (inactive),inactive,30.5% (inactive)
COCc1[nH]nc2c1C(c1cccc(OC)c1)C(C#N)=C(N)O2 (stereo not drawn),637,-2.3% (inactive),-17.7% (inactive),174,0.403,-0.811,-1.74,-2.29% (inactive),-0.403 (inactive),-3.7e-05 (inactive),0.00513 (inactive),inactive,2.83% (inactive)
CC1(c2ccco2)NC(=O)NC1=O (stereo not drawn),665,-2.9% (inactive),-112% (inactive),160,-0.981,-0.00713,0.00425,-3.98% (inactive),-0.492 (inactive),-0.00016 (inactive),0.00442 (inactive),inactive,-5.4% (inactive)
COC(=O)C1=C(C)OC(N)=C(C#N)C1c1ccc(OC)c(OC)c1OC (stereo not drawn),401,-10.3% (inactive),-52.9% (inactive),104,0.861,-0.767,-0.967,26.5% (inactive),-0.557 (inactive),-8.1e-05 (inactive),0.00455 (inactive),inactive,42.2% (inactive)
CCCOc1ccc(/C(O)=C2/C(=O)C(=O)N(CCN(C)C)C2c2ccc(OC)c(OC)c2)cc1 (stereo not drawn),461,-7.3% (inactive),-136% (inactive),167,-0.67,0.995,0.868,6.04% (inactive),-0.411 (inactive),-6.1e-05 (inactive),0.00495 (inactive),inactive,8% (inactive)
CCCCOc1ccc(C2CC(=O)N(C)C2=O)cc1 (stereo not drawn),641,-9.7% (inactive),63.8% (inactive),175,-0.371,-0.965,1.92,7.48% (inactive),-0.516 (inactive),-6.5e-05 (inactive),0.00432 (inactive),inactive,3.29% (inactive)
CC(C)(C)C1CCC2(CC1)C(C#N)=C(SCC(=O)Nc1ccccc1)NC(=O)C2C#N (stereo not drawn),390,-3.7% (inactive),-138% (inactive),85.7,-1.51,-1.06,-0.683,9.39% (inactive),-0.461 (inactive),9.2e-06 (inactive),0.0063 (inactive),inactive; toxic,10.8% (inactive)
CSc1nnc(N(CCC#N)CCC#N)s1,351,-2.1% (inactive),-46.6% (inactive),91,0.261,1.77,-1.54,17% (inactive),-0.487 (inactive),-9.5e-06 (inactive),0.0048 (inactive),inactive,29.7% (inactive)
Clc1ccc(-c2nnc3sc(Cc4cccs4)nn23)c(Cl)c1,664,0.3% (inactive),-136% (inactive),169,0.203,0.587,-0.53,-9.66% (inactive),-0.43 (inactive),-0.00015 (inactive),0.00477 (inactive),inactive,37.7% (inactive)
